Test results taken from ChEMBL document CHEMBL5058577, “EUbOPEN Chemogenomics Library 2 (Multiplex)” (2022).

Tested on: U2OS
Assay: Multiplex assay against U2OS
Format: toxicity, cell-based
Details: human
Procedure, shortened: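 Tubulin, mitochondrial-mass and membrane-permeability phenotypes are per cents of healthy-nucleus cells. Cells were gated by CellPathfinder machine learning into Hoechst high-intensity objects or normal cells, normal cells into healthy, pyknosed or fragmented nuclei, and pyknosed cells into mitotic or apoptotic. Before that, live cells stained at seeding with Hoechst33342, BioTracker Green Microtubule Cytoskeleton Dye, MitoTracker Red and Annexin V Alexa Fluor 680 were imaged on a CQ1 microscope at 37°C and 5% CO2 after compound addition.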

[1] = 12 h, 1 µM, compound concentration 1 uM, replicate 1
[2] = 12 h, 1 µM, compound concentration 1 uM, replicate 2
[3] = 12 h, 10 µM, compound concentration 10 uM, replicate 1
[4] = 12 h, 10 µM, compound concentration 10 uM, replicate 2
[5] = 24 h, 1 µM, compound concentration 1 uM, replicate 1
[6] = 24 h, 1 µM, compound concentration 1 uM, replicate 2
[7] = 24 h, 10 µM, compound concentration 10 uM, replicate 1
[8] = 24 h, 10 µM, compound concentration 10 uM, replicate 2
[9] = 48 h, 1 µM, compound concentration 1 uM, replicate 1
[10] = 48 h, 1 µM, compound concentration 1 uM, replicate 2
[11] = 48 h, 10 µM, compound concentration 10 uM, replicate 1
[12] = 48 h, 10 µM, compound concentration 10 uM, replicate 2

C[C@@H]1CC(=O)Nc2cccc(-c3ccc4c(c3)c(-c3cnn(C)c3)nn4C)c2N1
Population Apoptotic (%) [1]: 92%
Population Fragmented Nuclei (%) [1]: 20%
Population Healthy Nuclei (%) [1]: 73%
Population Hoechst High Intensity Objects (%) [1]: 1%
Population Membrane Permeable-Phenotype (%) [1]: 7%
Population Mitochondria Different-Phenotype (%) [1]: 4%
Population Mitotic Cells (%) [1]: 7%
Population Normal (%) [1]: 98%
Population Pyknosed Nuclei (%) [1]: 6%
Population Tubulin-Different-Phenotype (%) [1]: 6%
Total Cell Count [1]: 233
Population Apoptotic (%) [2]: 88%
Population Fragmented Nuclei (%) [2]: 16%
Population Healthy Nuclei (%) [2]: 75%
Population Membrane Permeable-Phenotype (%) [2]: 5%
Population Mitochondria Different-Phenotype (%) [2]: 2%
Population Mitotic Cells (%) [2]: 11%
Population Pyknosed Nuclei (%) [2]: 7%
Population Tubulin-Different-Phenotype (%) [2]: 2%
Total Cell Count [2]: 116
Population Apoptotic (%) [3]: 86%
Population Fragmented Nuclei (%) [3]: 29%
Population Healthy Nuclei (%) [3]: 58%
Population Hoechst High Intensity Objects (%) [3]: 2%
Population Membrane Permeable-Phenotype (%) [3]: 11%
Population Mitochondria Different-Phenotype (%) [3]: 11%
Population Mitotic Cells (%) [3]: 13%
Population Normal (%) [3]: 97%
Population Pyknosed Nuclei (%) [3]: 12%
Population Tubulin-Different-Phenotype (%) [3]: 8%
Total Cell Count [3]: 235
Population Apoptotic (%) [4]: 33%
Population Fragmented Nuclei (%) [4]: 21%
Population Healthy Nuclei (%) [4]: 74%
Population Hoechst High Intensity Objects (%) [4]: 1%
Population Membrane Permeable-Phenotype (%) [4]: 7%
Population Mitochondria Different-Phenotype (%) [4]: 7%
Population Mitotic Cells (%) [4]: 66%
Population Normal (%) [4]: 98%
Population Pyknosed Nuclei (%) [4]: 4%
Total Cell Count [4]: 76
Population Apoptotic (%) [5]: 95%
Population Fragmented Nuclei (%) [5]: 20%
Population Healthy Nuclei (%) [5]: 71%
Population Hoechst High Intensity Objects (%) [5]: 2%
Population Membrane Permeable-Phenotype (%) [5]: 5%
Population Mitochondria Different-Phenotype (%) [5]: 2%
Population Mitotic Cells (%) [5]: 4%
Population Normal (%) [5]: 97%
Population Pyknosed Nuclei (%) [5]: 7%
Population Tubulin-Different-Phenotype (%) [5]: 2%
Total Cell Count [5]: 294
Population Apoptotic (%) [6]: 100%
Population Fragmented Nuclei (%) [6]: 22%
Population Healthy Nuclei (%) [6]: 74%
Population Hoechst High Intensity Objects (%) [6]: 1%
Population Membrane Permeable-Phenotype (%) [6]: 1%
Population Mitochondria Different-Phenotype (%) [6]: 1%
Population Mitotic Cells (%) [6]: 0%
Population Normal (%) [6]: 98%
Population Pyknosed Nuclei (%) [6]: 4%
Population Tubulin-Different-Phenotype (%) [6]: 0%
Total Cell Count [6]: 152
Population Apoptotic (%) [7]: 90%
Population Fragmented Nuclei (%) [7]: 24%
Population Healthy Nuclei (%) [7]: 63%
Population Hoechst High Intensity Objects (%) [7]: 4%
Population Membrane Permeable-Phenotype (%) [7]: 7%
Population Mitochondria Different-Phenotype (%) [7]: 6%
Population Mitotic Cells (%) [7]: 10%
Population Normal (%) [7]: 95%
Population Pyknosed Nuclei (%) [7]: 11%
Population Tubulin-Different-Phenotype (%) [7]: 3%
Total Cell Count [7]: 266
Population Apoptotic (%) [8]: 83%
Population Fragmented Nuclei (%) [8]: 15%
Population Healthy Nuclei (%) [8]: 78%
Population Hoechst High Intensity Objects (%) [8]: 1%
Population Membrane Permeable-Phenotype (%) [8]: 6%
Population Mitochondria Different-Phenotype (%) [8]: 1%
Population Mitotic Cells (%) [8]: 16%
Population Normal (%) [8]: 98%
Population Pyknosed Nuclei (%) [8]: 6%
Population Tubulin-Different-Phenotype (%) [8]: 4%
Total Cell Count [8]: 97
Population Apoptotic (%) [9]: 100%
Population Fragmented Nuclei (%) [9]: 19%
Population Healthy Nuclei (%) [9]: 73%
Population Hoechst High Intensity Objects (%) [9]: 1%
Population Membrane Permeable-Phenotype (%) [9]: 4%
Population Mitochondria Different-Phenotype (%) [9]: 2%
Population Mitotic Cells (%) [9]: 0%
Population Normal (%) [9]: 98%
Population Pyknosed Nuclei (%) [9]: 6%
Population Tubulin-Different-Phenotype (%) [9]: 3%
Total Cell Count [9]: 437
Population Fragmented Nuclei (%) [10]: 13%
Population Healthy Nuclei (%) [10]: 77%
Population Membrane Permeable-Phenotype (%) [10]: 2%
Population Pyknosed Nuclei (%) [10]: 8%
Population Tubulin-Different-Phenotype (%) [10]: 2%
Total Cell Count [10]: 224
Population Apoptotic (%) [11]: 100%
Population Fragmented Nuclei (%) [11]: 28%
Population Healthy Nuclei (%) [11]: 65%
Population Hoechst High Intensity Objects (%) [11]: 3%
Population Membrane Permeable-Phenotype (%) [11]: 8%
Population Mitochondria Different-Phenotype (%) [11]: 3%
Population Mitotic Cells (%) [11]: 0%
Population Normal (%) [11]: 96%
Population Pyknosed Nuclei (%) [11]: 5%
Population Tubulin-Different-Phenotype (%) [11]: 5%
Total Cell Count [11]: 394
Population Fragmented Nuclei (%) [12]: 23%
Population Healthy Nuclei (%) [12]: 71%
Population Hoechst High Intensity Objects (%) [12]: 4%
Population Membrane Permeable-Phenotype (%) [12]: 3%
Population Mitochondria Different-Phenotype (%) [12]: 0%
Population Normal (%) [12]: 95%
Population Pyknosed Nuclei (%) [12]: 4%
Population Tubulin-Different-Phenotype (%) [12]: 3%
Total Cell Count [12]: 149

C[C@H](NC(=O)CNC(=O)c1cccc(Cl)c1)c1ccccc1
Population Apoptotic (%) [1]: 78%
Population Fragmented Nuclei (%) [1]: 26%
Population Healthy Nuclei (%) [1]: 61%
Population Hoechst High Intensity Objects (%) [1]: 3%
Population Membrane Permeable-Phenotype (%) [1]: 6%
Population Mitochondria Different-Phenotype (%) [1]: 4%
Population Mitotic Cells (%) [1]: 21%
Population Normal (%) [1]: 96%
Population Pyknosed Nuclei (%) [1]: 12%
Population Tubulin-Different-Phenotype (%) [1]: 2%
Total Cell Count [1]: 242
Population Apoptotic (%) [2]: 71%
Population Fragmented Nuclei (%) [2]: 20%
Population Healthy Nuclei (%) [2]: 68%
Population Membrane Permeable-Phenotype (%) [2]: 8%
Population Mitochondria Different-Phenotype (%) [2]: 2%
Population Mitotic Cells (%) [2]: 28%
Population Pyknosed Nuclei (%) [2]: 11%
Total Cell Count [2]: 124
Population Apoptotic (%) [3]: 68%
Population Fragmented Nuclei (%) [3]: 24%
Population Healthy Nuclei (%) [3]: 63%
Population Hoechst High Intensity Objects (%) [3]: 2%
Population Membrane Permeable-Phenotype (%) [3]: 9%
Population Mitochondria Different-Phenotype (%) [3]: 3%
Population Mitotic Cells (%) [3]: 31%
Population Normal (%) [3]: 97%
Population Pyknosed Nuclei (%) [3]: 11%
Population Tubulin-Different-Phenotype (%) [3]: 4%
Total Cell Count [3]: 198
Population Apoptotic (%) [4]: 66%
Population Fragmented Nuclei (%) [4]: 13%
Population Healthy Nuclei (%) [4]: 82%
Population Hoechst High Intensity Objects (%) [4]: 0%
Population Membrane Permeable-Phenotype (%) [4]: 2%
Population Mitotic Cells (%) [4]: 33%
Population Normal (%) [4]: 100%
Population Pyknosed Nuclei (%) [4]: 4%
Population Tubulin-Different-Phenotype (%) [4]: 2%
Total Cell Count [4]: 150
Population Apoptotic (%) [5]: 79%
Population Fragmented Nuclei (%) [5]: 19%
Population Healthy Nuclei (%) [5]: 71%
Population Hoechst High Intensity Objects (%) [5]: 2%
Population Membrane Permeable-Phenotype (%) [5]: 7%
Population Mitochondria Different-Phenotype (%) [5]: 2%
Population Mitotic Cells (%) [5]: 20%
Population Normal (%) [5]: 97%
Population Pyknosed Nuclei (%) [5]: 8%
Population Tubulin-Different-Phenotype (%) [5]: 2%
Total Cell Count [5]: 275
Population Apoptotic (%) [6]: 88%
Population Healthy Nuclei (%) [6]: 69%
Population Membrane Permeable-Phenotype (%) [6]: 4%
Population Mitochondria Different-Phenotype (%) [6]: 4%
Population Mitotic Cells (%) [6]: 11%
Population Pyknosed Nuclei (%) [6]: 10%
Population Tubulin-Different-Phenotype (%) [6]: 0%
Total Cell Count [6]: 168
Population Apoptotic (%) [7]: 90%
Population Fragmented Nuclei (%) [7]: 24%
Population Healthy Nuclei (%) [7]: 61%
Population Hoechst High Intensity Objects (%) [7]: 1%
Population Membrane Permeable-Phenotype (%) [7]: 6%
Population Mitochondria Different-Phenotype (%) [7]: 4%
Population Mitotic Cells (%) [7]: 9%
Population Normal (%) [7]: 98%
Population Pyknosed Nuclei (%) [7]: 13%
Population Tubulin-Different-Phenotype (%) [7]: 2%
Total Cell Count [7]: 239
Population Apoptotic (%) [8]: 71%
Population Fragmented Nuclei (%) [8]: 12%
Population Healthy Nuclei (%) [8]: 83%
Population Membrane Permeable-Phenotype (%) [8]: 4%
Population Mitochondria Different-Phenotype (%) [8]: 2%
Population Mitotic Cells (%) [8]: 28%
Population Pyknosed Nuclei (%) [8]: 3%
Population Tubulin-Different-Phenotype (%) [8]: 3%
Total Cell Count [8]: 189
Population Apoptotic (%) [9]: 74%
Population Fragmented Nuclei (%) [9]: 18%
Population Healthy Nuclei (%) [9]: 71%
Population Hoechst High Intensity Objects (%) [9]: 3%
Population Membrane Permeable-Phenotype (%) [9]: 6%
Population Mitochondria Different-Phenotype (%) [9]: 3%
Population Mitotic Cells (%) [9]: 25%
Population Normal (%) [9]: 96%
Population Pyknosed Nuclei (%) [9]: 10%
Population Tubulin-Different-Phenotype (%) [9]: 1%
Total Cell Count [9]: 401
Population Apoptotic (%) [10]: 100%
Population Fragmented Nuclei (%) [10]: 17%
Population Healthy Nuclei (%) [10]: 70%
Population Hoechst High Intensity Objects (%) [10]: 2%
Population Membrane Permeable-Phenotype (%) [10]: 4%
Population Mitotic Cells (%) [10]: 0%
Population Normal (%) [10]: 97%
Population Pyknosed Nuclei (%) [10]: 11%
Population Tubulin-Different-Phenotype (%) [10]: 2%
Total Cell Count [10]: 205
Population Apoptotic (%) [11]: 81%
Population Fragmented Nuclei (%) [11]: 19%
Population Healthy Nuclei (%) [11]: 73%
Population Hoechst High Intensity Objects (%) [11]: 2%
Population Membrane Permeable-Phenotype (%) [11]: 6%
Population Mitochondria Different-Phenotype (%) [11]: 2%
Population Mitotic Cells (%) [11]: 18%
Population Normal (%) [11]: 97%
Population Pyknosed Nuclei (%) [11]: 7%
Population Tubulin-Different-Phenotype (%) [11]: 4%
Total Cell Count [11]: 311
Population Apoptotic (%) [12]: 100%
Population Fragmented Nuclei (%) [12]: 12%
Population Healthy Nuclei (%) [12]: 80%
Population Hoechst High Intensity Objects (%) [12]: 1%
Population Membrane Permeable-Phenotype (%) [12]: 4%
Population Mitochondria Different-Phenotype (%) [12]: 1%
Population Mitotic Cells (%) [12]: 0%
Population Normal (%) [12]: 98%
Population Tubulin-Different-Phenotype (%) [12]: 1%
Total Cell Count [12]: 279
